Compound activity from PubChem.
T cell HTS: modulates CD8 T cell binding to vesicles. AID 2052. 2C CD8+ T cell-vesicle binding, flow cytometry; hits give low values. actives 0.068% (n = 330,000). response (vesicle binding), % at 7 µM;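 active = response, share of CD8 T cells binding vesicles, and their 90th percentile fluorescence all below set limits, cut at about 80% in these data, passing the limit was not always enough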;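 also: values below 100% mean blocked vesicle binding to the CD8+ T cells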
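Read-out – percent CD8+ FL2 mean versus row control · System – murine 2C transgenic CD8+ T lymphocytes · Times – 1.5 h cell–vesicle binding at 37 °C, then 20 min icy labelling · Control set – naked vesicles low, QL9 vesicles with vehicle high · Detection – cytometric PE anti-B7-1 and Alexa647 anti-CD8 signals after 1% paraformaldehyde fixation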
CHT block: human CHT choline transport inhibition; AID 488975; actives 0.86% (n = 310,000); CHT-expressing cells, membrane potential dye, choline response; hits give low values; B-score at 10 µM;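 active = B-score over 3 SD under the library average, and starting fluorescence ratio not unusually high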;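 also: choline stimulus applied at its EC90 after an EC20 pre-addition; B-score computed on integrated fluorescence ratio after choline addition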
Target sequence (Q9GZV3 whole entry, looked up): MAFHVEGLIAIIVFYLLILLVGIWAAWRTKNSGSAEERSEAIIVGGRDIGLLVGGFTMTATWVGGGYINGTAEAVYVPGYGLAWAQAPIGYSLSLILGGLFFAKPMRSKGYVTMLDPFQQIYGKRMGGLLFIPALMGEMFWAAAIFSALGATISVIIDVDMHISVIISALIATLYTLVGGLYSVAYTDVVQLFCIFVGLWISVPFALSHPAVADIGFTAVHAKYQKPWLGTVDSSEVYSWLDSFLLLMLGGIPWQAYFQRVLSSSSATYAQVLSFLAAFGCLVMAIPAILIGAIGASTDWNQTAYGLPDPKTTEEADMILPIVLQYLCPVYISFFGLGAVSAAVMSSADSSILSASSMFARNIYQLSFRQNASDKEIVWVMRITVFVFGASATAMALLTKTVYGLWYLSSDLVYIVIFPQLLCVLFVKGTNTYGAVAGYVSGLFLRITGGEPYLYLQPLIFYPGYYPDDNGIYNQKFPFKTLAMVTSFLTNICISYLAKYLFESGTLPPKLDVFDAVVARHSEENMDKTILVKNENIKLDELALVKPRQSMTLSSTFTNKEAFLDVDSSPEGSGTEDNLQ
CHT PAM: allosteric activators of human choline transporter CHT; CHT-expressing cells, membrane potential dye, choline EC20; hits give high values; LV-AA mutant CHT in HEK293 cells; Q9GZV3; actives 0.49% (n = 310,000); B-score at 10 µM; AID 488977;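 active = initial fluorescence not abnormally high and integrated response B-score, plate-corrected, over 3 SD above library mean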
VLA-4 inh: inhibition in a human VLA-4 binding assay | P13612 | VLA-4 expressing cells, ligand binding flow cytometry | inhibition, % (about 7 µM as worked out from the volumes in the protocol) | actives 0.2% (n = 330,000) | AID 2557; in the data active = inhibition above about 50%
Starred values were filed as active, the others as inactive; ! = repeats disagree. Most compounds without a hit are left out; they make up all but 1.5% or so of the library.

How did CCC(OC(C)=O)c1cc2c(cc1[N+](=O)[O-])OCCO2 (centres undefined) do in these assays?
T cell HTS: 169; CHT block: inactive; CHT PAM: inactive; VLA-4 inh: 6

How did O=C(OCC(=O)N1CCCC1=O)c1nc(Cl)c(Cl)c(Cl)c1Cl do in these assays?
T cell HTS: 695; CHT block: -5*; CHT PAM: inactive; VLA-4 inh: -19

What do the screens show for `NC(CCCCc1ccccc1)c1cccc2ccccc12` (centres undefined)?
T cell HTS: 261; CHT block: inactive; CHT PAM: 11*; VLA-4 inh: 13

How did O=C(COC(=O)c1ccc(S(=O)(=O)N2CCOCC2)cc1)Nc1ccccc1OC(F)F do in these assays?
T cell HTS: 0.0*; VLA-4 inh: -1

What do the screens show for `CC1Cc2nc(SCC(=O)NCC3CCCO3)n(-c3ccc(F)cc3)c(=O)c2S1` (centres undefined)?
T cell HTS: 467; CHT block: inactive; CHT PAM: inactive; VLA-4 inh: 2

What do the screens show for `O=C(CCCn1c(=S)[nH]c2ccccc2c1=O)N1CCOCC1`?
T cell HTS: 661; CHT block: inactive; CHT PAM: inactive; VLA-4 inh: 0

Results for O=[N+]([O-])c1ccc(N=Nc2ccc(O)cc2O)cc1 ?
T cell HTS: 223; CHT block: -9.9*; CHT PAM: inactive; VLA-4 inh: -6

How did CN1CCN(CCCNC(=O)c2cn(C3CCCCC3)c(=O)c3c2c2ccccc2n3C)CC1 do in these assays?
T cell HTS: 224; CHT block: -5*; CHT PAM: inactive; VLA-4 inh: 1

How did Cc1cc(C)c2c(n1)nn1c(NCCCN(C)C)cc(C)nc21 do in these assays?
T cell HTS: 540; CHT block: inactive; CHT PAM: 8.1*; VLA-4 inh: -3

How did Cc1cc(Br)ccc1NC(=O)CNC(=O)Cn1ncc(Cl)c(Cl)c1=O do in these assays?
T cell HTS: 310; CHT block: inactive; CHT PAM: inactive; VLA-4 inh: 50*

How did Cc1coc2c(C)c3oc(=O)c(CCC(=O)NCCCn4ccnc4)c(C)c3cc12 do in these assays?
T cell HTS: 234; CHT block: inactive; CHT PAM: inactive; VLA-4 inh: -19

What do the screens show for `Cc1ccc(C(=O)Nc2cccc(NC(=O)CN3CCCCC3)c2)cc1`?
T cell HTS: 173; CHT block: inactive; CHT PAM: inactive; VLA-4 inh: -4

Results for CCOC(=O)N1CCN(C2=Nc3cccc4cccc2c34)CC1 ?
T cell HTS: 375; CHT block: -7.1*; CHT PAM: inactive; VLA-4 inh: -2

What do the screens show for `O=C(C[n+]1cc(Br)cc(Br)c1)c1ccc(-c2ccccc2)cc1`?
T cell HTS: 321; CHT block: inactive; CHT PAM: inactive; VLA-4 inh: 3

What do the screens show for `CCOC(=O)c1c(NC(=O)COC(=O)Cc2n[nH]c(=O)c3ccccc23)sc(C(=O)NC)c1C`?
T cell HTS: 266; VLA-4 inh: -4

How did Cc1[nH]nc2c1C(c1cnn(C)c1)C(C#N)=C(N)O2 (centres undefined) do in these assays?
T cell HTS: 59*; CHT block: inactive; CHT PAM: inactive; VLA-4 inh: 0

How did CCN(CC)c1ccc2c(Cl)cc(=O)oc2c1 do in these assays?
T cell HTS: 52*; CHT block: inactive; CHT PAM: inactive; VLA-4 inh: -224

How did Cc1nnc(C)c2c(C)n(-c3ccc(Cl)c(N)c3)c(C)c12 do in these assays?
T cell HTS: 30; CHT block: inactive; CHT PAM: inactive; VLA-4 inh: -3

How did O=C(O)CN1C(=O)/C(=C\c2cc([N+](=O)[O-])ccc2OCc2ccccc2Cl)SC1=S do in these assays?
T cell HTS: 169; CHT block: -6.2*; CHT PAM: inactive; VLA-4 inh: -3

Results for CCN(C(=O)c1cc2c(=O)[nH]c3ccc(C)cc3c2s1)c1cccc(C)c1 ?
T cell HTS: 0.0*; CHT block: inactive; CHT PAM: inactive; VLA-4 inh: 1

What do the screens show for `c1ccc(N2CCN(c3nc(-c4cccs4)nc4ccccc34)CC2)cc1`?
T cell HTS: 188; CHT block: inactive; CHT PAM: inactive; VLA-4 inh: 10

What do the screens show for `c1cncc(-c2nc(NCCCn3ccnc3)c3ccccc3n2)c1`?
T cell HTS: 564; CHT block: inactive; CHT PAM: inactive; VLA-4 inh: 17

How did Cc1ccc(NC(=O)CN2CCOCC2)cc1C do in these assays?
T cell HTS: 240; CHT block: inactive; CHT PAM: inactive; VLA-4 inh: 20

How did OCc1cc(C(O)CNCCCCCCOCCCCc2ccccc2)ccc1O (centres undefined) do in these assays?
T cell HTS: 146; CHT block: -5.8*!; CHT PAM: inactive; VLA-4 inh: -11

What do the screens show for `CC(=O)N1CCN(c2cc(N3CCCC3)c(F)cc2[N+](=O)[O-])CC1`?
T cell HTS: 203; CHT block: inactive; CHT PAM: inactive; VLA-4 inh: 3

What do the screens show for `O=C1CC(c2nc3ccccc3[nH]2)CN1Cc1ccccc1` (centres undefined)?
T cell HTS: 47*; CHT block: inactive; CHT PAM: inactive; VLA-4 inh: -32

What do the screens show for `C/C(=N/OCC(=O)Nc1ccc(C)cc1C)c1cccs1`?
T cell HTS: 239; CHT block: inactive; CHT PAM: inactive; VLA-4 inh: 13

Results for COC(=O)c1ccc(/C=C2\Oc3ccccc3NC2=O)cc1 ?
T cell HTS: 574; CHT block: inactive; CHT PAM: inactive; VLA-4 inh: -2

How did CCOC(=O)c1c(C)[nH]c(C(=O)COC(=O)CCSc2ccccc2)c1C do in these assays?
T cell HTS: 256; CHT block: inactive; CHT PAM: inactive; VLA-4 inh: -37

Results for O=C(COc1ccccc1F)NCC(c1ccco1)N1CCCC1 (centres undefined) ?
T cell HTS: 50*; CHT block: inactive; CHT PAM: inactive; VLA-4 inh: 2

What do the screens show for `Cc1ccc(C)c(N2CCN(C(=O)C3CCCN(c4ncnc5c4nc4n5CCCCC4)C3)CC2)c1` (centres undefined)?
T cell HTS: 255; CHT block: -7.4*; CHT PAM: inactive; VLA-4 inh: -1

Results for O=c1c(C(c2ccccc2)c2c(O)sc3ccccc3c2=O)c(O)sc2ccccc12 ?
T cell HTS: 311; CHT block: -5.2*; CHT PAM: inactive; VLA-4 inh: 16

How did Nc1c(C(=O)Nc2ccccc2)sc2nc(-c3cccnc3)ccc12 do in these assays?
T cell HTS: 432; CHT block: -4.9*; CHT PAM: inactive; VLA-4 inh: 9

What do the screens show for `CNS(=O)(=O)c1cccc(C(=O)OCc2cc(=O)oc3c(C)c(O)ccc23)c1`?
T cell HTS: 434; CHT block: -6.3*; CHT PAM: inactive; VLA-4 inh: -1

How did c1ccc(COc2ccc(-c3sc(Nc4ccccc4)n[n+]3-c3ccccc3)cc2)cc1 do in these assays?
T cell HTS: 367; CHT block: inactive; CHT PAM: 8*; VLA-4 inh: 7
